Test results published in ChEMBL document CHEMBL1212715, “Ligand-directed tosyl chemistry for protein labeling in vivo” (Nat Chem Biol, 2009).
One block for each compound: values may come before it. Active and inactive are the calls of the source. The calls are words filed in the database; no cut-off is given here.

Columns and labels:
[1] = molecular target: Carbonic anhydrase 2 (Homo sapiens) (UniProt P00918); assay: Binding affinity to human 7-diethylaminocoumarin labelled carbonic anhydrase2 after 48 hrs by SDS-PAGE/fluorescence gel imaging
Procedure, shortened: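 Purified human CAII (40 µM) was incubated with the Dc-tosyl reagent (80 µM) in 50 mM HEPES, pH 7.2, at 37 °C. Control reactions held EZA (400 µM) or GSH (10 mM). Samples were resolved by SDS-PAGE, read by in-gel fluorescence imaging, then stained with CBB.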

[2] = Toxicity in human RBC assessed as hemolysis; assay type: cell-based; conditions: erythrocyte
[3] = molecular target: Carbonic anhydrase 2 (Homo sapiens) (UniProt P00918); assay: Activity at human carbonic anhydrase2 assessed as hydrolysis of p- nitrophenyl acetate
[4] = molecular target: Carbonic anhydrase 2 (Mus musculus) (UniProt P00920); assay: Binding affinity to endogenously expressed carbonic anhydrase2 in Slc:ICR mouse using syreptavidin-horseradish peroxidase conjugate by Western blot analysis
Procedure, shortened: (§1)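 Male SPF Slc:ICR mice, 8 weeks old, received the biotin probe intravenously (100 µM in 0.5 mL PBS), and tail-vein blood was drawn at 4, 8 and 20 h. For ex vivo runs, EDTA-treated whole blood was diluted two-fold in PBS and held with 5 µM probe, ±500 µM EZA, at 35 °C for 20 h. Lysis used NP-40 buffer with 0.5 mM EZA, followed by 15% SDS-PAGE and PVDF blotting. Biotin was detected with SAv-HRP chemiluminescence; the membrane was reprobed with anti-mouse CAII plus anti-goat IgG-HRP.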

[5] = molecular target: Carbonic anhydrase 2 (Mus musculus) (UniProt P00920); assay: Binding affinity to endogenously expressed carbonic anhydrase2 in Slc:ICR mouse using anti-mouse CA2 antibody by Western blot analysis; procedure, shortened: as §1
[6] = molecular target: Peptidyl-prolyl cis-trans isomerase FKBP1A (Homo sapiens) (UniProt P62942); assay: Binding affinity to human FKBP12 in Jurkat cells at 11 uM after 24 hrs using anti-human FKBP12 antibody; assay type: cell-based; conditions: 4 uM, in the assay text read “at 4 uM after 18 hrs” for “at 11 uM after 24 hrs”
Chain of Peptidyl-prolyl cis-trans isomerase FKBP1A (Homo sapiens) (P62942 whole entry): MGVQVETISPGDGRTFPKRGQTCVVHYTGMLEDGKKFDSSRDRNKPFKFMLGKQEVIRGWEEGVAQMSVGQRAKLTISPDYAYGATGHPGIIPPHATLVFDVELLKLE

Jurkat = assay: Cytotoxicity against in human Jurkat cells after 18 hrs by MTT assay; assay type: cell-based
Procedure, shortened: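 Jurkat cells, maintained in RPMI 1640 with 10% FBS at 37 °C under 5% CO2, were treated at 4 × 10^6 cells per 1 mL serum-free RPMI 1640 with probe (4 µM) at 37 °C for 18 h. Viability was read by MTT assay.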

Activity [1]: 75%
1/Km [3]: 2.38 ×10² /M
Compound: CCN(CC)c1ccc2cc(C(=O)NCCOCCOS(=O)(=O)c3cccc(C(=O)NCCCCCNC(=O)c4ccc(S(N)(=O)=O)cc4)c3)c(=O)oc2c1
Activity [2]: Non-toxic

Activity [4]: inactive
Activity [5]: inactive
Compound: O=C(CCCC[C@@H]1SC[C@@H]2NC(=O)N[C@@H]21)NCCOCCOCCOS(=O)(=O)c1cccc(C(=O)NCCCCCNC(=O)c2ccccc2)c1

Activity [4]: Active
Activity [5]: Active
Compound: NS(=O)(=O)c1ccc(C(=O)NCCCCCNC(=O)c2cccc(S(=O)(=O)OCCOCCOCCNC(=O)CCCC[C@@H]3SC[C@@H]4NC(=O)N[C@@H]43)c2)cc1

Activity [6]: Active
Compound: CCC(C)(C)C(=O)C(=O)N1CCCC[C@H]1C(=O)O[C@H](CCc1ccc(OC)c(OC)c1)c1cccc(OCC(=O)NCCNC(=O)c2cccc(S(=O)(=O)OCCOCCOCCNC(=O)CCCC[C@@H]3SC[C@@H]4NC(=O)N[C@@H]43)c2)c1
Activity (Jurkat): Non-toxic
